According to ChEMBL document CHEMBL1154902, “Potent inhibitor scaffold against Trypanosoma cruzi trans-sialidase” (Bioorg Med Chem, 2010):

Assays:
[1] = biological target: Sialidase-2 (Homo sapiens, UniProt Q9Y3R4); experiment: Inhibition of human Neu2 assessed as MuNANA substrate hydrolysis in presence of 0.1% Triton X-100 by discontinuous fluorimetric assay
Summary of the method: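 Recombinant human Neu2 expressed from pET15b in E. coli BL21(DE3) and purified on DEAE and His-Trap columns. Reactions were quenched with 0.2 M Na2CO3 (pH 10), and released 4-methylumbelliferone was read at ex 355/em 460 nm. Runs were in duplicate or triplicate, corrected for compound fluorescence interference.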

[2] = Inhibition of Trypanosoma cruzi trans-sialidase containing catalytic domain (N58F, R200K) and lectin-like domain (S495 K, V496G, E520K, D593G, I597D, H599R) mutation expressed in Escherichia coli JM109 assessed as MuNANA substrate hydrolysis in presence of 0.1% Triton X-100 by discontinuous fluorimetric assay
Summary of the method: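 Recombinant TcTS lacking the C-terminal SAPA repeat, His-tagged (pTrcHisA) and purified by cation exchange, Ni affinity and gel filtration. Conditions: 8 ng/ml enzyme, 50 µM MuNANA, 50 mM Tris-HCl pH 7.5, 0.1% Triton X-100, 10% DMSO, 25 °C for 30 min. Stopped with 0.2 M Na2CO3 pH 10. Released Mu read at ex 355/em 460 nm in two or three replicates, corrected for compound fluorescence interference.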

[3] = Selectivity for Trypanosoma cruzi trans-sialidase mutant over human Neu2
[4] = Noncompetitive inhibition of Trypanosoma cruzi trans-sialidase containing catalytic domain (N58F, R200K) and lectin-like domain (S495 K, V496G, E520K, D593G, I597D, H599R) mutation expressed in Escherichia coli JM109 by discontinuous fluorimetric assay using Lineweaver-Burke plot
Summary of the method: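 Same MuNANA hydrolysis assay with purified recombinant TcTS at 25 °C in Tris-HCl pH 7.5. MuNANA was varied over 25–200 µM against several inhibitor concentrations, in triplicate. The inhibition mode was assigned by best fit, and Ki for noncompetitive inhibition was taken from the Lineweaver–Burk double-reciprocal plot.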

[5] = system: Trypanosoma cruzi; experiment: Antiparasitic effect against Trypanosoma cruzi assessed as induction of parasite lysis; type: functional, organism-based

Sequence of Sialidase-2 (Q9Y3R4 whole entry): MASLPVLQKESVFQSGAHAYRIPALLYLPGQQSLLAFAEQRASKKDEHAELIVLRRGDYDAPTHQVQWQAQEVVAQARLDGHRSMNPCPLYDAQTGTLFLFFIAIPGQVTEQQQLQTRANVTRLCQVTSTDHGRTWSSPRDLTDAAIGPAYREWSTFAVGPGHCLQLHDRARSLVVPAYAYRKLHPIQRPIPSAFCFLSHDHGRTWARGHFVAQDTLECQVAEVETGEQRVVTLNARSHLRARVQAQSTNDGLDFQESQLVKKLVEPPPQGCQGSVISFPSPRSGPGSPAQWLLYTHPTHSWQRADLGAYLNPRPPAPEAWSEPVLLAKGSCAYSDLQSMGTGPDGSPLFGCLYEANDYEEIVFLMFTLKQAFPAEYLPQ

Oc1cc(O)c2c(c1)O[C@@H](c1ccc(O)c(O)c1)[C@H](O)C2 [(-)-CATECHIN]
IC50 [1]: > 1000 µM
IC50 [2]: > 1000 µM

O=C(O)c1cc(O)c2c(c1)C(=O)c1cccc(O)c1C2=O [RHEIN]
Ratio IC50 [3]: 9.3
IC50 [1]: 130 µM
IC50 [2]: 14 µM

O=c1c(O)c(-c2ccc(O)c(O)c2)oc2cc(O)cc(O)c12 [QUERCETIN]
Ratio IC50 [3]: 2.8
IC50 [1]: 160 µM
IC50 [2]: 58 µM

O=C1c2cccc(O)c2C(=O)c2c(O)cccc21 [DANTHRON]
Ratio IC50 [3]: > 1.4
IC50 [1]: > 1000 µM
IC50 [2]: 710 µM

O=c1cc(-c2ccc(O)cc2)oc2cc(O)ccc12
Ratio IC50 [3]: < 0.5
IC50 [1]: 470 µM
IC50 [2]: > 1000 µM

O=c1cc(-c2ccccc2)oc2cc(O)cc(O)c12 [CHRYSIN]
Ratio IC50 [3]: 2.6
IC50 [1]: 890 µM
IC50 [2]: 340 µM

Cc1cc(O)c2c(c1)C(=O)c1cc(O)cc(O)c1C2=O [EMODIN]
Ratio IC50 [3]: 6.9
IC50 [1]: 760 µM
IC50 [2]: 110 µM

O=c1cc(-c2cc(O)c(O)c(O)c2)oc2cc(O)cc(O)c12 [TRICETIN]
Ratio IC50 [3]: 3.3
IC50 [1]: 130 µM
IC50 [2]: 39 µM

O=c1cc(-c2ccc(O)cc2)oc2cc(O)c(O)c(O)c12 [SCUTELLAREIN]
Ratio IC50 [3]: 1.1
IC50 [1]: 55 µM
IC50 [2]: 50 µM

O=c1cc(-c2ccc(O)c(O)c2)oc2cc(O)cc(O)c12 [LUTEOLIN]
Ratio IC50 [3]: 5.9
IC50 [1]: 130 µM
IC50 [2]: 22 µM

COc1cc(O)c2c(c1)O[C@H](c1ccc(O)cc1)CC2=O [SAKURANETIN]
Ratio IC50 [3]: < 0.9
IC50 [1]: 890 µM
IC50 [2]: > 1000 µM

O=c1cc(-c2ccccc2)oc2cccc(O)c12 [5-HYDROXYFLAVONE]
IC50 [1]: > 1000 µM
IC50 [2]: > 1000 µM

O=c1cc(-c2ccccc2)oc2cc(O)c(O)c(O)c12 [BAICALEIN]
Ratio IC50 [3]: 1.3
IC50 [1]: 130 µM
IC50 [2]: 100 µM

O=c1c(O)c(-c2cc(O)c(O)c(O)c2)oc2cc(O)cc(O)c12 [MYRICETIN]
Ratio IC50 [3]: 8.8
IC50 [1]: 150 µM
IC50 [2]: 17 µM

O=c1cc(-c2ccc(O)cc2)oc2cccc(O)c12
IC50 [1]: > 1000 µM
IC50 [2]: > 1000 µM

O=C(O)c1cc(O)c2c(c1)C(=O)c1cc(O)c(Cl)c(O)c1C2=O
Ratio IC50 [3]: > 170
IC50 [1]: > 100 µM
Ki [4]: 0.89 µM
IC50 [2]: 0.58 µM

O=c1c(O)c(-c2ccc(O)cc2)oc2cc(O)cc(O)c12 [KAEMPFEROL]
Ratio IC50 [3]: 2.1
IC50 [1]: 230 µM
IC50 [2]: 110 µM

O=c1c(-c2ccc(O)cc2)coc2cc(O)cc(O)c12 [GENISTEIN]
Ratio IC50 [3]: 1.7
IC50 [1]: 380 µM
IC50 [2]: 230 µM

COc1ccc(-c2cc(=O)c3c(O)cc(O)cc3o2)cc1 [ACACETIN]
IC50 [1]: > 1000 µM
IC50 [2]: > 1000 µM

O=c1cc(-c2ccc(O)cc2)oc2cc(O)cc(O)c12 [APIGENIN]
IC50 [5]: 680 µM
Ratio IC50 [3]: 7.3
IC50 [1]: 570 µM
Ki [4]: 60 µM
IC50 [2]: 78 µM

O=c1cc(-c2ccccc2O)oc2cc(O)cc(O)c12
Ratio IC50 [3]: 0.2
IC50 [1]: 70 µM
IC50 [2]: 360 µM

COc1cc(O)c2c(=O)cc(-c3ccc(O)cc3)oc2c1 [GENKWANIN]
IC50 [1]: > 1000 µM
IC50 [2]: 140 µM

O=C(O)c1ccc2c(c1)C(=O)c1ccccc1C2=O
Ratio IC50 [3]: 1.9
IC50 [1]: 800 µM
IC50 [2]: 430 µM
